Source: ChEMBL document CHEMBL1149852, “Antimycobacterial serratamolides and diacyl peptoglucosamine derivatives from Serratia sp” (2008)

How the values were obtained:
Assay type in all cases: functional
[1] = test system: Mycolicibacterium smegmatis; test: Antimycobacterial activity against Mycobacterium smegmatis
Outline: (§1)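 Broth microdilution MIC. Purified compound given as serial 2-fold dilutions in Mueller-Hinton broth in 96-well plates. Inoculum made by scraping colonies from EBS agar plates (EBS: casein peptone 0.5%, glucose 0.5%, meat/yeast extract 0.1% each, 50 mM HEPES, pH 7.0) into EBS medium, then added to 5 × 10^5 CFU/mL. MIC taken as lowest concentration inhibiting 99% of inoculum.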

Mycolicibacterium phlei = test: Antimycobacterial activity against Mycobacterium phlei; outline: as §1
[2] = test system: Mycolicibacterium diernhoferi; test: Antimycobacterial activity against Mycobacterium diernhoferi; outline: as §1

Measured: MIC

CCCCCCCCCCCCCCC(=O)N[C@H](C(=O)O[C@H]1O[C@H](CO)[C@@H](O)[C@H](O)[C@H]1NC(=O)CCC)C(C)C
180 µM: [1] | Mycolicibacterium phlei | [2]

CCCCCCCCCCCCCC(=O)N[C@H](C(=O)O[C@H]1O[C@H](CO)[C@@H](O)[C@H](O)[C@H]1NC(=O)CCC)C(C)C
180 µM: [1] | Mycolicibacterium phlei | [2]

CCCCCCC/C=C\CCCCCCC(=O)N[C@H](C(=O)O[C@H]1O[C@H](CO)[C@@H](O)[C@H](O)[C@H]1NC(=O)CCC)C(C)C
180 µM: [1] | Mycolicibacterium phlei | [2]

CCCCCCC[C@@H]1CC(=O)N[C@@H](CO)C(=O)O[C@H](CCCCCCC)CC(=O)N[C@@H](CO)C(=O)O1 [SERRATAMOLIDE A]
180 µM: [1] | Mycolicibacterium phlei | [2]

CCCCCC/C=C\C[C@@H]1CC(=O)N[C@@H](CO)C(=O)O[C@H](CCCCCCC)CC(=O)N[C@@H](CO)C(=O)O1 [SERRATAMOLIDE B]
180 µM: [1] | Mycolicibacterium phlei | [2]

CCCCCCCCC[C@@H]1CC(=O)N[C@@H](CO)C(=O)O[C@H](CCCCCCC)CC(=O)N[C@@H](CO)C(=O)O1 [SERRATAMOLIDE C]
180 µM: [1] | Mycolicibacterium phlei | [2]

CCCCCCCC[C@@H]1CC(=O)N[C@@H](CO)C(=O)O[C@H](CCCCCCC)CC(=O)N[C@@H](CO)C(=O)O1 [SERRATAMOLIDE D]
180 µM: [1] | Mycolicibacterium phlei | [2]

CCCCCCC[C@@H]1CC(=O)N[C@@H](CO)C(=O)O[C@H](CCCCC)CC(=O)N[C@@H](CO)C(=O)O1 [SERRATAMOLIDE E]
180 µM: [1] | Mycolicibacterium phlei | [2]

CCCCCCC[C@@H]1CC(=O)N[C@@H](CO)C(=O)O[C@H](CCCCCC)CC(=O)N[C@@H](CO)C(=O)O1 [SERRATAMOLIDE F]
180 µM: [1] | Mycolicibacterium phlei | [2]
